Data on seven compounds can be found in publication PMC3008401 (The Journal of infectious diseases, 2010).

For orientation: CC50 means the concentration that lowers cell viability or growth by half.

The format of data set [1] is cell-based. Conditions: human. Summed up: (§1)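 Huh-7.5 cells electroporated with in vitro transcribed luciferase replicon RNA (genotype 1b Bart79I-luc for line 1; full-length genotype 2a FL-J6/JFH-5′C19Rluc2AUbi for line 2). Seeded at ~2–3×10^4 cells/well, medium changed at 24 h then daily, serial compound dilutions, 4 replicates. At 72 h: 10% alamarBlue, 2 h at 37°C, fluorescence read. Normalized to untreated or DMSO controls. Mean ± SD.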

Data set [2] relates to genotype 1b replicon cells. Conditions: read-out: CC50 Measured by others (1b genotype); cited from earlier work.
Data set [3] deals with HCV J6-JFH (genotype 2a). It counts as cell-based, Hepatitis C virus. The following applies: SCH503034 alone at 2.5μM, 72hr.
Data set [4] is classed as cell-based. The following applies: human. Summed up: as §1
The source holds these as a separate data set.

The conditions of data set [5]: estimated from preclinical animal data; cited from earlier work.

Where a name gives a salt, the structure may show the parent alone. Read-outs that look alike come from different tables or passages of the source.

`NC(=O)c1ncn([C@@H]2O[C@H](CO)[C@@H](O)[C@H]2O)n1` [Ribavirin]: the half-maximal cytotoxic concentration (CC50) at 72 h in data set [1] was > 100 µM.
Consider `CNC(=O)c1c(-c2ccc(F)cc2)oc2cc(N(CCO)S(C)(=O)=O)c(C3CC3)cc12` [HCV-796], for which the CC50 in data set [2] is > 100 µM.
As to `CC(C)[C@H](N)C(=O)O[C@@H]1[C@@H](CO)O[C@@H](n2ccc(N)nc2=O)[C@]1(C)O` [NM-283, valopicitabine], the half-maximal cytotoxic concentration (CC50) in data set [2] is > 100 µM.
For the compound `CC(C)(C)NC(=O)N[C@H](C(=O)N1C[C@H]2[C@@H]([C@H]1C(=O)NC(CC1CCC1)C(=O)C(N)=O)C2(C)C)C(C)(C)C` (stereo partly drawn) [SCH-503034, Boceprevir], the 50% cytotoxic concentration (CC50) at 72 h in data set [1] and in data set [4] was > 100 µM each time. Besides, the “decrease of viral replication” value in data set [3] is ~ 1 log. Moreover, in data set [2], the CC50 is > 100 µM.
`CCC[C@H](NC(=O)[C@@H]1[C@H]2CCC[C@H]2CN1C(=O)[C@@H](NC(=O)[C@@H](NC(=O)c1cnccn1)C1CCCCC1)C(C)(C)C)C(=O)C(=O)NC1CC1` [VX-950, Telaprevir]: in data set [2], the CC50 was 26.7 to 82 µM.
Turning to `CC(C)(C)OC(=O)N[C@H]1CCCCC/C=C\[C@@H]2C[C@@]2(C(=O)NS(=O)(=O)C2CC2)NC(=O)[C@@H]2C[C@@H](OC(=O)N3Cc4cccc(F)c4C3)CN2C1=O` [ITMN-191], the cytotoxic concentration (CC50) in data set [2] is > 50 µM.
Consider `Clc1ccc(Cn2c(CN3CCCC3)nc3ccccc32)cc1` [clemizole, clemizole hydrochloride], for which the half-maximal cytotoxic concentration (CC50) at 72 h is 35 ± 0.5 µM in data set [1] and 40 ± 5 µM in data set [4]. Moreover, the “no observed adverse events level (NOAEL)” value in data set [5] is listed as 100 mg/kg/day.
